Converted amounts (≈) assume the structure as drawn.
How the values were obtained:
[1] = molecular target: T1, Caspase-3 (Homo sapiens, UniProt P42574); test: Inhibition of peptidase activity of CPP32
T1 sequence (P42574 whole entry): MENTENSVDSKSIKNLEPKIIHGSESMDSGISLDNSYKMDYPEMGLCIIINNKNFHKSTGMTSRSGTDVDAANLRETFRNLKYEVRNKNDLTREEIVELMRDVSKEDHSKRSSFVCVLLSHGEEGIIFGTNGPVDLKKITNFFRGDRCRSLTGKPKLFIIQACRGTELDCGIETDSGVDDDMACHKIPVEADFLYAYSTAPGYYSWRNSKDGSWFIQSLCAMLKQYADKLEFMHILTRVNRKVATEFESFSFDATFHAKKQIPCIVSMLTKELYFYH

[2] = test system: P388; test: Cytotoxicity against mouse P388 cells; assay type: functional, cell-based
[3] = test system: A549; test: Cytotoxicity against human A549 cells; assay type: functional, cell-based
[4] = Inhibition of bovine phosphatase activity of calcineurin by microtitre method; parameters: species or system Bos taurus
Outline: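 Bovine calcineurin assayed together with bovine calmodulin, using p-nitrophenyl phosphate as the phosphatase substrate.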

CC(=O)OCC(OC(C)=O)c1c[nH]c2c1C(=O)C(Cl)=C(N)C2=O (configuration not stated) [SECOBATZELLINE B DIACETATE]
IC50 [1]: 25.8 µM
IC50 [2]: 3.83 µg/mL
IC50 [3]: 4.68 µg/mL

N=C1C(Cl)=C(N)C(=O)c2[nH]cc(C(O)CO)c21 (configuration not stated) [SECOBATZELLINE A]
IC50 [4]: 0.55 µg/mL (≈ 2.15 µM)
IC50 [2]: 0.06 µg/mL (≈ 0.235 µM)
IC50 [3]: 0.04 µg/mL (≈ 0.156 µM)

NC1=C(Cl)C(=O)c2c(C(O)CO)c[nH]c2C1=O (configuration not stated) [SECOBATZELLINE B]
IC50 [4]: 2.21 µg/mL (≈ 8.61 µM)
IC50 [2]: 1.22 µg/mL (≈ 4.75 µM)
IC50 [3]: 2.86 µg/mL (≈ 11.1 µM)

CC(=O)OCC(OC(C)=O)c1c[nH]c2c1C(=N)C(Cl)=C(N)C2=O (configuration not stated) [SECOBATZELLINE A DIACETATE]
IC50 [1]: 2.35 µM
IC50 [2]: 0.01 µg/mL
IC50 [3]: 0.12 µg/mL
